Test results: ChEMBL document CHEMBL1140914, “Synthesis and in vitro and in vivo evaluation of 18F-labeled positron emission tomography (PET) ligands for imaging the vesicular acetylcholine transporter” (J Med Chem, 2009)

Legend:
[1] = Drug uptake in Sprague-Dawley rat fat at 25 to 35 uCi, iv after 1 hr postinjection by […]; format: ADME, organism-based, Adipose tissue; details: in vivo
In short: (§1)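 Mature male Sprague-Dawley rats (250–400 g) under 2–3% isoflurane got 25–35 μCi tracer in 100–150 μL saline via tail vein. Groups of at least 4 were euthanized at 5 min, 30 min, 1 h or 2 h. Brain was dissected into regions, and tissues were weighed and gamma counted against an injectate standard. Values are %ID/g, mean ± SD.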

Lung [2] = experiment: Drug uptake in Sprague-Dawley rat lung at 25 to 35 uCi, iv after 2 hrs postinjection by […]; format: ADME, organism-based; details: in vivo; in short: as §1
Bone [3] = experiment: Drug uptake in Sprague-Dawley rat bone at 25 to 35 uCi, iv after 2 hrs postinjection by […]; format: ADME, organism-based, Bone element; details: in vivo; in short: as §1
Lung [4] = experiment: Drug uptake in Sprague-Dawley rat lung at 25 to 35 uCi, iv after 30 mins postinjection by […]; format: ADME, organism-based; details: in vivo, 0.5 h; in short: as §1
Liver [5] = experiment: Drug uptake in Sprague-Dawley rat liver at 25 to 35 uCi, iv after 2 hrs postinjection by […]; format: ADME, organism-based; details: in vivo; in short: as §1
Brain [6] = experiment: Drug uptake in Sprague-Dawley rat brain at 25 to 35 uCi, iv after 1 hr postinjection by […]; format: ADME, organism-based; details: in vivo; in short: as §1
Lung [7] = experiment: Drug uptake in Sprague-Dawley rat lung at 25 to 35 uCi, iv after 1 hr postinjection by […]; format: ADME, organism-based; details: in vivo; in short: as §1
Kidney [8] = experiment: Drug uptake in Sprague-Dawley rat kidney at 25 to 35 uCi, iv after 1 hr postinjection by […]; format: ADME, organism-based; details: in vivo; in short: as §1
Hippocampus = experiment: Drug uptake in Sprague-Dawley rat brain hippocampus at 25 to 35 uCi, iv after 5 mins postinjection by […]; format: ADME, organism-based; details: in vivo; in short: as §1
Kidney [9] = experiment: Drug uptake in Sprague-Dawley rat kidney at 25 to 35 uCi, iv after 5 mins postinjection by […]; format: ADME, organism-based; details: in vivo; in short: as §1
Liver [10] = experiment: Drug uptake in Sprague-Dawley rat liver at 25 to 35 uCi, iv after 1 hr postinjection by […]; format: ADME, organism-based; details: in vivo; in short: as §1
Brain [11] = experiment: Drug uptake in Sprague-Dawley rat brain at 25 to 35 uCi, iv after 5 mins postinjection by […]; format: ADME, organism-based; details: in vivo; in short: as §1
Bone [12] = experiment: Drug uptake in Sprague-Dawley rat bone at 25 to 35 uCi, iv after 5 mins postinjection by […]; format: ADME, organism-based, Bone element; details: in vivo; in short: as §1
Kidney [13] = experiment: Drug uptake in Sprague-Dawley rat kidney at 25 to 35 uCi, iv after 30 mins postinjection by […]; format: ADME, organism-based; details: in vivo, 0.5 h; in short: as §1
Heart [14] = experiment: Drug uptake in Sprague-Dawley rat heart at 25 to 35 uCi, iv after 30 mins postinjection by […]; format: ADME, organism-based; details: in vivo, 0.5 h; in short: as §1
Bone [15] = experiment: Drug uptake in Sprague-Dawley rat bone at 25 to 35 uCi, iv after 1 hr postinjection by […]; format: ADME, organism-based, Bone element; details: in vivo; in short: as §1
Brain [16] = experiment: Drug uptake in Sprague-Dawley rat brain at 25 to 35 uCi, iv after 30 mins postinjection by […]; format: ADME, organism-based; details: in vivo, 0.5 h; in short: as §1
Muscle tissue [17] = experiment: Drug uptake in Sprague-Dawley rat muscle at 25 to 35 uCi, iv after 5 mins postinjection by […]; format: ADME, organism-based; details: in vivo; in short: as §1
Muscle tissue [18] = experiment: Drug uptake in Sprague-Dawley rat muscle at 25 to 35 uCi, iv after 30 mins postinjection by […]; format: ADME, organism-based; details: in vivo, 0.5 h; in short: as §1
Blood [19] = experiment: Drug uptake in Sprague-Dawley rat blood at 25 to 35 uCi, iv after 30 mins postinjection by […]; format: ADME, organism-based; details: in vivo, 0.5 h; in short: as §1
Blood [20] = experiment: Drug uptake in Sprague-Dawley rat blood at 25 to 35 uCi, iv after 2 hrs postinjection by […]; format: ADME, organism-based; details: in vivo; in short: as §1
Blood [21] = experiment: Drug uptake in Sprague-Dawley rat blood at 25 to 35 uCi, iv after 5 mins postinjection by […]; format: ADME, organism-based; details: in vivo; in short: as §1
Cerebellum = experiment: Drug uptake in Sprague-Dawley rat brain cerebellum at 25 to 35 uCi, iv after 5 mins postinjection by […]; format: ADME, organism-based; details: in vivo; in short: as §1
Kidney [22] = experiment: Drug uptake in Sprague-Dawley rat kidney at 25 to 35 uCi, iv after 2 hrs postinjection by […]; format: ADME, organism-based; details: in vivo; in short: as §1
Liver [23] = experiment: Drug uptake in Sprague-Dawley rat liver at 25 to 35 uCi, iv after 30 mins postinjection by […]; format: ADME, organism-based; details: in vivo, 0.5 h; in short: as §1
Blood [24] = experiment: Drug uptake in Sprague-Dawley rat blood at 25 to 35 uCi, iv after 1 hr postinjection by […]; format: ADME, organism-based; details: in vivo; in short: as §1
Heart [25] = experiment: Drug uptake in Sprague-Dawley rat heart at 25 to 35 uCi, iv after 5 mins postinjection by […]; format: ADME, organism-based; details: in vivo; in short: as §1
Heart [26] = experiment: Drug uptake in Sprague-Dawley rat heart at 25 to 35 uCi, iv after 1 hr postinjection by […]; format: ADME, organism-based; details: in vivo; in short: as §1
[27] = Drug uptake in Sprague-Dawley rat fat at 25 to 35 uCi, iv after 5 mins postinjection by […]; format: ADME, organism-based, Adipose tissue; details: in vivo; in short: as §1
[28] = Drug uptake in Sprague-Dawley rat fat at 25 to 35 uCi, iv after 2 hrs postinjection by […]; format: ADME, organism-based, Adipose tissue; details: in vivo; in short: as §1
Muscle tissue [29] = experiment: Drug uptake in Sprague-Dawley rat muscle at 25 to 35 uCi, iv after 2 hrs postinjection by […]; format: ADME, organism-based; details: in vivo; in short: as §1
Muscle tissue [30] = experiment: Drug uptake in Sprague-Dawley rat muscle at 25 to 35 uCi, iv after 1 hr postinjection by […]; format: ADME, organism-based; details: in vivo; in short: as §1
Brain [31] = experiment: Drug uptake in Sprague-Dawley rat brain at 25 to 35 uCi, iv after 2 hrs postinjection by […]; format: ADME, organism-based; details: in vivo; in short: as §1
Striatum = experiment: Drug uptake in Sprague-Dawley rat brain striatum at 25 to 35 uCi, iv after 5 mins postinjection by […]; format: ADME, organism-based; details: in vivo; in short: as §1
Liver [32] = experiment: Drug uptake in Sprague-Dawley rat liver at 25 to 35 uCi, iv after 5 mins postinjection by […]; format: ADME, organism-based; details: in vivo; in short: as §1
Lung [33] = experiment: Drug uptake in Sprague-Dawley rat lung at 25 to 35 uCi, iv after 5 mins postinjection by […]; format: ADME, organism-based; details: in vivo; in short: as §1
[34] = Drug uptake in Sprague-Dawley rat fat at 25 to 35 uCi, iv after 30 mins postinjection by […]; format: ADME, organism-based, Adipose tissue; details: in vivo, 0.5 h; in short: as §1
Cortex = experiment: Drug uptake in Sprague-Dawley rat brain cortex at 25 to 35 uCi, iv after 5 mins postinjection by […]; format: ADME, organism-based; details: in vivo; in short: as §1
Bone [35] = experiment: Drug uptake in Sprague-Dawley rat bone at 25 to 35 uCi, iv after 30 mins postinjection by […]; format: ADME, organism-based, Bone element; details: in vivo, 0.5 h; in short: as §1
Heart [36] = experiment: Drug uptake in Sprague-Dawley rat heart at 25 to 35 uCi, iv after 2 hrs postinjection by […]; format: ADME, organism-based; details: in vivo; in short: as §1

Drug uptake [1]: 0.241 % ID/g | Drug uptake (Lung [2]): 0.199 % ID/g | Drug uptake (Bone [3]): 0.138 % ID/g | Drug uptake (Lung [4]): 0.481 % ID/g | Drug uptake (Liver [5]): 1.791 % ID/g | Drug uptake (Brain [6]): 0.124 % ID/g | Drug uptake (Lung [7]): 0.327 % ID/g | Drug uptake (Kidney [8]): 1.298 % ID/g | Drug uptake (Hippocampus): 0.837 % ID/g | Drug uptake (Kidney [9]): 2.018 % ID/g | Drug uptake (Liver [10]): 2.214 % ID/g | Drug uptake (Brain [11]): 0.823 % ID/g | Drug uptake (Bone [12]): 0.334 % ID/g | Drug uptake (Kidney [13]): 1.896 % ID/g | Drug uptake (Heart [14]): 0.109 % ID/g | Drug uptake (Bone [15]): 0.148 % ID/g | Drug uptake (Brain [16]): 0.226 % ID/g | Drug uptake (Muscle tissue [17]): 0.091 % ID/g | Drug uptake (Muscle tissue [18]): 0.08 % ID/g | Drug uptake (Blood [19]): 0.037 % ID/g | Drug uptake (Blood [20]): 0.02 % ID/g | Drug uptake (Blood [21]): 0.073 % ID/g | Drug uptake (Cerebellum): 0.743 % ID/g | Drug uptake (Kidney [22]): 1.339 % ID/g | Drug uptake (Liver [23]): 1.769 % ID/g | Drug uptake (Blood [24]): 0.029 % ID/g | Drug uptake (Heart [25]): 0.321 % ID/g | Drug uptake (Heart [26]): 0.066 % ID/g | Drug uptake [27]: 0.132 % ID/g | Drug uptake [28]: 0.249 % ID/g | Drug uptake (Muscle tissue [29]): 0.035 % ID/g | Drug uptake (Muscle tissue [30]): 0.056 % ID/g | Drug uptake (Brain [31]): 0.095 % ID/g | Drug uptake (Striatum): 0.911 % ID/g | Drug uptake (Liver [32]): 1.506 % ID/g | Drug uptake (Lung [33]): 1.577 % ID/g | Drug uptake [34]: 0.207 % ID/g | Drug uptake (Cortex): 0.911 % ID/g | Drug uptake (Bone [35]): 0.157 % ID/g | Drug uptake (Heart [36]): 0.047 % ID/g
SMILES: O=C(c1ccc([18F])cc1)C1CCN([C@@H]2Cc3ccccc3C[C@H]2O)CC1 (stereo in doubt; (-))
